# Compound activity from PubChem BioAssay.
# MrgX1 agonist – agonists of human MrgX1 receptor, primary screen, HEK293 cells, Fluo-4 calcium flux; Mas-related G-protein coupled receptor member X1 (Homo sapiens), Q96LB2; Fluo-4 calcium fluorescence, agonist mode; hits give high values; B-score at 10 µM; actives 0.44% (n = 310,000); AID 588627, 2011;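 active = calcium response B-score plate-corrected fluorescence ratio at least 3 library SD, with starting fluorescence B-score inside 5 SD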
# Target sequence (Q96LB2 whole entry, looked up): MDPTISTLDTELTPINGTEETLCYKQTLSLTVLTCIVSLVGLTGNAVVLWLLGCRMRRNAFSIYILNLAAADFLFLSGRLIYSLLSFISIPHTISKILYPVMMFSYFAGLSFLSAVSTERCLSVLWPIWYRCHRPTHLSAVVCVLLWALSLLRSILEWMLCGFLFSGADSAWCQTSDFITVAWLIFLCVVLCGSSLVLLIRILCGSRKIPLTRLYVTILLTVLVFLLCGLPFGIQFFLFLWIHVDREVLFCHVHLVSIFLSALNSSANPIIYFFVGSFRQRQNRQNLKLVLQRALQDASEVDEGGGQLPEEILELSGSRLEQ
#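 Material – MrgX1-expressing HEK293 cells · Input – 15,000 cells seeded per well · Dosing – compound as first of three additions · Times – overnight seeding, then 1 h dark dye loading · Measured by – kinetic Fluo-4 NW fluorescence of intracellular calcium · Read-out – B-scored fluorescence response ratio · Benchmarks – positive and negative control wells on each plate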
# MrgX1 allo act – positive allosteric modulators of MrgX1, primary screen, HEK293 cells, Fluo-4 calcium flux. actives 0.63% (n = 310,000). AID 588675, 2011. FDSS; hits give high values. B-score at 10 µM. Mas-related G-protein coupled receptor member X1 (Homo sapiens), Q96LB2;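 active = plate-corrected calcium response at least 3 library SD above typical, normal starting fluorescence, not activating the receptor alone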;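 note: compound read alongside a low EC10 to EC30 dose of BAM8-22 agonist; peak minus trough fluorescence over baseline measured at the second addition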
# MrgX1 antagonist – antagonists of human MrgX1 receptor, primary screen, HEK293 cells, Fluo-4 calcium flux; actives 1.3% (n = 310,000); Mas-related G-protein coupled receptor member X1 (Homo sapiens), Q96LB2; B-score at 10 µM; AID 588676, 2011; BAM8-22 antagonism; hits give low values;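 active = calcium-response B-score plate-corrected more than 3 library SD below zero, starting fluorescence within 5 deviations, no agonist response on first addition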;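 note: peak minus trough fluorescence over baseline after final BAM8-22 challenge near maximal dose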
# RGS4 act – RGS4 potentiators or activators, primary screen, cell-based, HEK293 M3R inducible RGS4, calcium flux. carbachol calcium flux Fluo4; hits give low values. AID 463111, 2010. actives 0.92% (n = 310,000). B-score at 10 µM;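 active = B-score of the integrated calcium signal more than 4 SD below the library mean, with starting fluorescence not abnormally high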;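 note: negative B-score means reduced calcium response which marks RGS4 activation or potentiation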
#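 Also added: carbachol at ECmax as muscarinic agonist stimulus; Assay system: HEK293 cells with stable M3R and inducible RGS4; Timing: overnight RGS4 induction, 30 min dye load 37 °C, 20 min compound RT; Measured by: Fluo4-AM (2 µM) calcium-flux fluorescence, kinetic read.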
# RGS4 inh – RGS4 inhibitors, primary screen, cell-based, HEK293 M3R inducible RGS4, calcium flux; Regulator of G-protein signaling 4 (Homo sapiens), P49798; Fluo-4 calcium flux; hits give high values; triggered by carbachol at its EC20; B-score at 10 µM; actives 0.45% (n = 310,000); AID 463165, 2010;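 active = B-score, a plate-corrected calcium signal, over three deviations above library mean, with baseline fluorescence within five deviations of library mean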;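 note: RGS4 expression induced by doxycycline in cells with stable M3 receptor; B-score is computed from the integrated fluorescence ratio over baseline after carbachol; higher B-score means a larger calcium signal and so more RGS4 inhibition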
# RGS4 block valid – enhanced carbachol calcium response, M3R/RGS4 cells, RGS4 inhibitor project, cell-based, validation screen, HEK293 M3R/RGS4, calcium flux. shares compounds with RGS4 inh. carbachol calcium Fluo-4 fluorescence; carbachol added at its EC20; 0 = buffer wells, 100 = carbachol control. calcium response, % at 10 µM. actives 65% (n = 1,700). AID 492999, 2010;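 active = duplicate-averaged calcium response above the buffer-only control mean plus 5 SD of those controls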;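 note: integrated fluorescence ratio F max minus min over baseline F0; higher response in RGS4-induced cells means RGS4 inhibition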
# M3R Ca ctr – carbachol calcium response in non-induced M3R cells, confirmation, counter-screen for RGS4 inhibitor project, cell-based, HEK293 M3R; shares compounds with RGS4 inh; actives 20% (n = 1,900); activity (percent), % at 10 µM; carbachol calcium Fluo-4; submaximal (EC20) carbachol stimulus; buffer wells 0%, carbachol control wells 100%; AID 493000, 2010; call rule not given here;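 note: RGS4 induction absent so cells express M3R without RGS4; higher means more calcium signal and flags a non-specific hit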
# RGS4 inh ctr2 – second counter-screen for RGS4 inhibitors: non-induced cells without carbachol. actives 22% (n = 1,900). shares compounds with RGS4 inh. calcium response (agonist-mode artifact), % at 10 µM. HEK293 M3R/RGS4 non-induced, Fluo-4 calcium, no carbachol; normalised: buffer wells 0%, carbachol wells 100%;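 active = duplicate-averaged calcium rise in uninduced cells above buffer wells' mean plus 5 SD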
# * = called active by the depositor; i = inactive; . = no result shown. Rows were chosen to be rich in hits. Some 3.5% of all compounds tested hit in one or more screens of this group.
SMILES,MrgX1 agonist,MrgX1 allo act,MrgX1 antagonist,RGS4 act,RGS4 inh,RGS4 block valid,M3R Ca ctr,RGS4 inh ctr2
CC(C)c1ccc(C(=O)NCCCN2CCOCC2)cc1,i,i,i,i,i,.,.,.
COc1ccc(CNC(=S)Nc2ccccc2-c2ccccc2)cc1,i,i,i,i,i,.,.,.
O=c1oc(-c2ccc(Cl)c(Cl)c2)nn1-c1ccc(C(F)(F)F)cn1,i,i,i,i,i,.,.,.
CCCCCn1c(=O)c2ccccc2n2c(=S)[nH]nc12,i,i,i,i,i,.,.,.
CC(C)NCC1CCc2cc(CO)c([N+](=O)[O-])cc2N1 (stereo not drawn),i,i,i,i,i,.,.,.
O=C(CN1CCC(O)CC1)N1c2ccccc2C=Cc2ccccc21,i,i,i,i,i,.,.,.
COc1ccc(CCNC(=O)CC2COc3ccccc3O2)cc1OC (stereo not drawn),i,i,i,i,13*,i,i,i
Cc1cccc(NC(=S)N2CCN(S(=O)(=O)c3cccc(F)c3)CC2)c1,i,i,i,i,i,.,.,.
Cc1[nH]n(-c2nc(-c3ccccc3F)cc(=O)[nH]2)c(=O)c1CCO,i,i,i,i,i,.,.,.
CCOCCCNC(=O)/C(C#N)=C/c1ccc([N+](=O)[O-])o1,i,8.4*,i,i,8.1*,31%*,i,i
COc1ccccc1-c1c(-c2ccc(O)cc2O)n[nH]c1C(F)(F)F,i,i,i,i,11*,40%*,33%*,i
CCn1nc(C)c(CNC(=O)C2CCC(=O)N(CCc3ccc(Cl)cc3)C2)c1C (stereo not drawn),i,i,i,i,i,.,.,.
CN(C)S(=O)(=O)N1CCC(Oc2ccc(C(=O)N3CCCCCCC3)cc2)CC1,i,i,i,i,i,.,.,.
O=C(c1cnn2c(C(F)F)cc(-c3ccccc3)nc12)N1CCN(Cc2ccc3c(c2)OCO3)CC1,i,i,i,i,i,.,.,.
CCCN(CCC)C(=S)NC(=O)c1ccc(-c2ccccc2)cc1,i,i,i,i,i,.,.,.
COCCN1C(=O)N[C@@H](c2cccc(C(F)(F)F)c2)[C@H](C(=O)OC)[C@H]1C,i,i,i,i,i,.,.,.
CCSc1nnc(-c2ccc(S(=O)(=O)N3CCOCC3)cc2)n1C,i,i,i,i,i,.,.,.
O=C1N=C2SCCN2/C1=C\c1ccc(Cl)cc1,i,i,i,i,25*,85%*,i,i
COC(=O)c1ccc(NC(=S)Nc2ccc3ccccc3c2)cc1,i,i,i,i,7.8*,i,i,i
COc1ccccc1CNC(=O)OCc1nccnc1C(=O)Nc1ccc(Br)cn1,i,i,i,i,i,.,.,.
O=C(CCCN1CCOCC1)c1ccc2c(c1)OCCO2,i,i,i,i,i,i,i,i
